target: Aryl hydrocarbon receptor (Homo sapiens) (UniProt P35869); experiment: AHR agonists in hepatoma reporter cells, late-stage follow-up, AHR activator project, HG2L7.5c1 HepG2 cells, luminescence (AID 602171); conditions: HG2L7.5c1 HepG2 DRE-luciferase reporter, 24 h, at 10 µM, stronger effect = higher value
How it was run: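 Assay system: HepG2 (HG2L7.5c1) cells with DRE-driven luciferase reporter. Compound: single 10 µM nominal dose from powder samples. Incubation: 24 h compound exposure, 37 °C. Signal: firefly luciferase luminescence of lysed cells. Read-out basis: % of maximal TCDD activation. Control set: TCDD at maximal inducing level as positive reference. Replication: three wells each.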

Aryl hydrocarbon receptor (Homo sapiens), sequence (P35869 whole entry, looked up): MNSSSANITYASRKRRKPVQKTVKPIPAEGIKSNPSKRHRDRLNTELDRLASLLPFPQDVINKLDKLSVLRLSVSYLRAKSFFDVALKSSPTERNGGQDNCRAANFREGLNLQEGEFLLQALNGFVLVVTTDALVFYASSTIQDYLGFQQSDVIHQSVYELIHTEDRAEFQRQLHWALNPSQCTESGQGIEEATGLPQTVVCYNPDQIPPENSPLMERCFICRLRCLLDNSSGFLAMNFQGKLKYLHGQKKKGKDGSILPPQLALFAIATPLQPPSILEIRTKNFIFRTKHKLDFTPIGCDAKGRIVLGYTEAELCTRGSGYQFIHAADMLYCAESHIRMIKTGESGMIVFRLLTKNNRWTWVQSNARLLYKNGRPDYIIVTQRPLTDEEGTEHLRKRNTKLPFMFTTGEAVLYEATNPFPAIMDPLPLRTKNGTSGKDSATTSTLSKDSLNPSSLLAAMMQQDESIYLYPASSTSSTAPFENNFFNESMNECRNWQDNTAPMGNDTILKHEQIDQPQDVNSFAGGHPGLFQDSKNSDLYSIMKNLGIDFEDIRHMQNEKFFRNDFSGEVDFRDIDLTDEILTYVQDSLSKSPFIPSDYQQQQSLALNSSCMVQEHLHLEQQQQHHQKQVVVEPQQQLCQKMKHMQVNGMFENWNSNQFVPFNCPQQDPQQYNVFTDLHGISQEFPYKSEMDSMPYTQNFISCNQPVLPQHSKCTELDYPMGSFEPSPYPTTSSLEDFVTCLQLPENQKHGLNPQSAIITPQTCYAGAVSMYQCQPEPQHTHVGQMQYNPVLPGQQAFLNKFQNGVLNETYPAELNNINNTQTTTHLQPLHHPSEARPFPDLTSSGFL

Activation (% of TCDD max), active:
COc1ccc(Cl)cc1C(=O)Nc1ccc(N(C)C(C)=O)cc1 165%
O=C(Nc1cccc(Cl)c1)c1cccnn1 44%
COC(=O)c1ccccc1NC(=O)Cn1ccnc1 71%
CCCC(=O)Nc1nn(C)c2nc3cc(C)ccc3cc12 34%
COc1cc2ccccc2cc1C(=O)Nc1ccc(C)cc1 113%
Cc1nnc(N2C(=O)c3cccc4c([N+](=O)[O-])ccc(c34)C2=O)s1 98%
CCOc1ccc(-c2cc(C)n3nc(C(N)=O)cc3n2)cc1 41%
O=C(Nc1ccon1)c1cnc2sccn2c1=O 75%
O=C(CN1CCOCC1)Nc1nc2ccc([N+](=O)[O-])cc2s1 85%
COc1ccccc1NC(=O)Nc1cccnc1 55%
Cc1nc(N)nc(Nc2ccc(Cl)cc2)c1Br 78%
Cn1c(N)c(C(=O)Nc2ccccc2F)sc1=S 106%
CN(C)c1nc(N)nc(-c2nc3ccccc3s2)n1 105%
COc1ccccc1NC(=O)c1ccc(C(=O)Nc2ccccc2OC)nc1 88%
COc1ccccc1C(=O)Nc1ccc(N2CCCCC2)cc1 52%
Cc1c(-c2ccn[nH]2)cc(NC(=O)c2ccc(Cl)cc2)c(=O)n1N 86%
CN1CCN(CCCNC(=O)c2cc3c(-c4ccc(Cl)cc4)nn(C)c3s2)CC1 111%
CCC(=O)Nc1cc(OC)c(NC(=O)c2ccccc2)cc1OC 89%
CCOc1ccc(NC(=O)c2cc3ccccc3cc2OC)cc1 132%
CCOc1ccccc1NC(=O)c1ccc2nccnc2c1 126%
CCOC(=O)Cc1cc(-c2ccc(O)cc2)nc2ccc3ccccc3c12 109%
Cc1ccc(Nc2ncccc2C(N)=O)cc1 166%
Cc1csc(SCC(=O)Nc2ccc(Cl)cn2)n1 82%
COc1cc2c(cc1NC(=O)Nc1ccc(C)cc1)oc1ccccc12 146%
Cc1cc(Nc2ccc(Br)cc2)n2nc(C)nc2n1 88%
Cc1ccc(-c2cc(-c3cccs3)[nH]n2)c(O)c1 99%
Cn1c(C(=O)N2CCC(C(N)=O)CC2)cc2cc(Cl)ccc21 48%
COc1ccc(NC(=O)c2cccc3c(Br)cccc23)cc1 128%
O=C1c2ccccc2-c2nc3ccccc3nc21 197%
COc1ccccc1NC(=O)c1ccc2c(c1)nnn2C 36%
COc1ccc(C(=O)Nc2cc(OC)c(NC(=O)c3ccco3)cc2OC)cc1 125%
CC(=O)c1ccc(NC(=O)c2cc(Cl)nc3ccccc23)cc1 104%
Cc1ccccc1-c1nc(-c2cccnc2)no1 117%

— PubChem BioAssay AID602171 (The Scripps Research Institute Molecular Screening Center, 2012)
